High-throughput results deposited in PubChem by several laboratories.
Mcl1 Bid PPI – Mcl-1/Bid interaction inhibition. Q07820. TR-FRET Mcl-1/Bid-Dy647 peptide binding, 1536-well. 0.97% of 220,000 active. inhibition, % at 21.7 µM;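 active = compounds that cut the binding signal by more than half at the single screening dose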;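 note: His-tagged Mcl-1 with europium anti-His antibody binding Bid BH3 peptide; 0% = Mcl-1 plus peptide wells and 100% = peptide-only wells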
Target sequence (Q07820 whole entry, looked up): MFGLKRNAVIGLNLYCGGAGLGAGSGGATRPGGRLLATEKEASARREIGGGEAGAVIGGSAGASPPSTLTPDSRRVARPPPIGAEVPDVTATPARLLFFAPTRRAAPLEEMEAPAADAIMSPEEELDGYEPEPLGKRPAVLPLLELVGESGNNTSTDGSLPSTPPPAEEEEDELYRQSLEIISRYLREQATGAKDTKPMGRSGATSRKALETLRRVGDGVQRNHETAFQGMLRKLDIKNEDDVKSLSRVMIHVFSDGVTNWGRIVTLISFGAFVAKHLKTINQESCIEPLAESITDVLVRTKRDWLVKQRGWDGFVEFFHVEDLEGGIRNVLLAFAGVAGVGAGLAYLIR
MCL1-BIM inh – inhibitors of human MCL1 binding to BIM-BH3 peptide. Q07820. GST-MCL1 / FITC-Bim-BH3 fluorescence polarization. inhibition, % at 10.9 µM. 0.68% of 320,000 active;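 active = inhibition above the mean inhibition of all tested compounds plus 3 SD, set per campaign, cut at about 40% in these data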;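 note: 0% = DMSO wells and 100% = unlabeled Bim-BH3 peptide control; higher means more loss of mP so more displacement of Bim peptide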
RBBP9 inh – inhibitors of human serine hydrolase RBBP9 | inhibition, % at 7.94 µM | recombinant RBBP9, FP-Rh probe fluorescence polarization | 0.2% of 220,000 active | O75884;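 active = inhibition above the campaign mean of all tested compounds plus 3 SD, cut at about 14% in these data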;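 note: plate controls were DMSO wells with RBBP9 for no effect and wells lacking RBBP9 protein for full effect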
Target sequence (O75884 whole entry, looked up): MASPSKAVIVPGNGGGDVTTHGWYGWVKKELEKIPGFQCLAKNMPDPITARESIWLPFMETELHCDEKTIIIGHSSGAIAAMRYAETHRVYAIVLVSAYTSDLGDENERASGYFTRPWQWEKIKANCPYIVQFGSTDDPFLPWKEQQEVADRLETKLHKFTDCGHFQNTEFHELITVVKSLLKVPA
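System: RBBP9 protein / Buffer or medium: Tris/NaCl buffer pH 8.0 with 0.1% Pluronic / Probe or stimulus: Serine-hydrolase probe FP-Rh, 375 nM pre-mixing / Dosing: 7.94 µM single dose, 0.794% DMSO / Times: enzyme-compound preincubation 30 min, then probe labeling 45 min, 25 °C / Technique: fluorescence polarization (mP), excitation 525 nm, emission 598 nm / Replication: singlicate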
EBV gp42 inh – inhibitors of Epstein-Barr virus glycoprotein 42 | Q1HVG2 | Fluorescence polarization binding assay, mP read-out | inhibition, % (tested at 21.74 µM) | 0.42% of 220,000 active; in the data active = inhibition above about 50%
Mcl1-Noxa inh – disrupts binding of human Mcl-1 to Noxa peptide; Q07820; TR-FRET Mcl-1/Noxa peptide binding, 2 h; inhibition, % at 21.7 µM; 1.5% of 220,000 active;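 active = compounds that cut the protein-peptide binding signal by more than 50% relative to plate controls in a single-dose test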;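 note: His-tagged Mcl-1 with rhodamine Noxa BH3 peptide and terbium anti-His antibody; 0% = Mcl-1 plus Noxa peptide wells and 100% = peptide-only wells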
Mcl-1 Bim block – disrupts Bim peptide binding to human Mcl-1; Q07820; Bead-based flow cytometry, Bim peptide-Mcl-1 binding; inhibition, % at 10 µM; 0.1% of 190,000 active; AID 1009; in the data active = inhibition above about 40%;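 note: 0% = no compound tracer wells and 100% = peptide blocker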
The depositor's hits bear a star. An excerpt weighted towards active compounds, which were near 2.2% of everything screened.

`CCOC(=O)C1(Cc2cccc(OC)c2)CCCN(CCO)C1` (configuration not stated) gave MCL1-BIM inh 18.4.
Screening Cc1ccc(-n2ncc3c2CC(C)(C)CC3NC(=O)C2CCOCC2)cc1 (configuration not stated) returned MCL1-BIM inh -3.6.
CSc1cccc(N2C(=O)C3CCCN3C2=S)c1 (configuration not stated) was read as MCL1-BIM inh -7.1.
`COc1ccc(C2=NC(=O)/C(=C\c3cc(OC)c(OC)c(OC)c3)O2)cc1` gave Mcl1 Bid PPI 54.2*, MCL1-BIM inh -3.3, RBBP9 inh -7.0, EBV gp42 inh -12.9, Mcl1-Noxa inh 32.0 and Mcl-1 Bim block -7.0.
Screening CCCC[n+]1ccn(C2=C([O-])c3ccccc3C(=O)/C2=N\S(=O)(=O)c2ccccc2)c1 returned Mcl1 Bid PPI -11.9, MCL1-BIM inh 0.4, RBBP9 inh 1.2, EBV gp42 inh -0.6, Mcl1-Noxa inh -5.5 and Mcl-1 Bim block -3.0.
`Cc1cc(C)nc(N/N=C/C2=C(N3CCOCC3)C(=C\c3ccc(Cl)cc3)/CC2)n1` gave Mcl1 Bid PPI -116.9, MCL1-BIM inh -5.2, RBBP9 inh -3.9, EBV gp42 inh -1.8, Mcl1-Noxa inh 36.0 and Mcl-1 Bim block -5.0.
For CCc1nc2nc(C)c(NS(=O)(=O)c3ccc(Cl)s3)c(=O)n2[nH]1 the results were MCL1-BIM inh 0.8.
Screening O=C(NCCCCc1ccccc1)C1CC(c2ccccc2[N+](=O)[O-])=NO1 (configuration not stated) returned Mcl1 Bid PPI 8.0, MCL1-BIM inh -2.9, RBBP9 inh -9.8, EBV gp42 inh 2.1, Mcl1-Noxa inh 100.1* and Mcl-1 Bim block -3.0.
Screening COc1cc(/C=C2\S/C(=N/S(=O)(=O)c3ccccc3)NC2=O)c([N+](=O)[O-])cc1OC returned Mcl1 Bid PPI 14.2, MCL1-BIM inh 37.9, RBBP9 inh 0.6, EBV gp42 inh 4.3 and Mcl1-Noxa inh 57.0*.
`CCc1c(C)sc(NC(=O)CC#N)c1C#N` gave Mcl1 Bid PPI -80.7, MCL1-BIM inh 13.3, RBBP9 inh 1.1, EBV gp42 inh -12.2, Mcl1-Noxa inh 61.8* and Mcl-1 Bim block 1.0.
CC(=O)Nc1ccc(N(C(=O)c2ccco2)C(C(=O)NC2CCCCC2)c2ccccc2)cc1 (configuration not stated) was read as MCL1-BIM inh 7.1.
Screening CCOC(=O)c1ccc(NC(=O)CSCCC(=O)O)cc1 returned Mcl1 Bid PPI 0.3, MCL1-BIM inh -2.0, RBBP9 inh -1.8, EBV gp42 inh -16.6, Mcl1-Noxa inh -8.3 and Mcl-1 Bim block 68.0*.
For C/C(=N/OC(=O)c1c(-c2c(Cl)cccc2Cl)noc1C)c1cnccn1 the results were Mcl1 Bid PPI -1.3, MCL1-BIM inh -3.3, RBBP9 inh -6.1, EBV gp42 inh 55.1*, Mcl1-Noxa inh 3.9 and Mcl-1 Bim block -1.0.
Screening COc1cc(C#CC#CCN2CCCCC2)ccc1O returned Mcl1 Bid PPI 8.3, MCL1-BIM inh 10.3, RBBP9 inh 0.8, EBV gp42 inh -5.4, Mcl1-Noxa inh 50.9* and Mcl-1 Bim block -1.0.
For O=C(O)c1ccc(NS(=O)(=O)c2ccc3c(c2)C2C=CCC2C(c2ccccc2F)N3)cc1 (configuration not stated) the results were Mcl1 Bid PPI 4.2, RBBP9 inh -4.0, EBV gp42 inh 32.5, Mcl1-Noxa inh 93.1* and Mcl-1 Bim block -1.0.
`O=C(O)C1CN(c2ncccc2[N+](=O)[O-])C1` gave Mcl1 Bid PPI -12.6, MCL1-BIM inh -2.3, RBBP9 inh -5.0, EBV gp42 inh -0.1, Mcl1-Noxa inh 6.9 and Mcl-1 Bim block 1.0.
Screening CCOc1ccc(-n2c(=O)c3ccccc3c3ccccc3c2=O)cc1 returned Mcl1 Bid PPI 5.8, MCL1-BIM inh -10.1, RBBP9 inh -5.7, EBV gp42 inh -6.1 and Mcl1-Noxa inh 7.4.
`CCN(c1ccc(NC(=O)COC(=O)CCc2cc(OC)c(OC)c(OC)c2)cc1)C(C)C` gave Mcl1 Bid PPI -11.0, RBBP9 inh -2.4, EBV gp42 inh -10.5, Mcl1-Noxa inh 58.6* and Mcl-1 Bim block -6.0.
Nc1c(S(=O)(=O)c2cccc(Cl)c2)c2nc3ccccc3nc2n1/N=C/c1ccc(O)c(O)c1 was read as Mcl1 Bid PPI -12.1, MCL1-BIM inh 13.1, RBBP9 inh -5.3, EBV gp42 inh -5.5, Mcl1-Noxa inh 63.5* and Mcl-1 Bim block 13.0.
`O=C(Nc1ccccc1N1CCCC1)c1ccc([N+](=O)[O-])o1` gave MCL1-BIM inh 8.3.
Screening O=Cc1cnc(N2CCCCC2)s1 returned Mcl1 Bid PPI -16.8, MCL1-BIM inh 2.9, RBBP9 inh -0.2, EBV gp42 inh 111.5*, Mcl1-Noxa inh 14.0 and Mcl-1 Bim block 0.0.
CN1CCc2c(sc(NC(=O)c3cc4cc([N+](=O)[O-])ccc4s3)c2C(N)=O)C1 was read as Mcl1 Bid PPI -23.1, RBBP9 inh -4.1, EBV gp42 inh -15.5, Mcl1-Noxa inh 4.0 and Mcl-1 Bim block 1.0.
O=C(O)CCc1ccc(-c2ccc(Br)cc2)n1Cc1ccco1 was read as Mcl1 Bid PPI -36.6, MCL1-BIM inh 6.8, RBBP9 inh -5.5, EBV gp42 inh -5.1, Mcl1-Noxa inh 51.5* and Mcl-1 Bim block 0.0.
`COc1ccc(-c2nn(CCC(=O)O)cc2/C=C2\SC(N)=NC2=O)cc1OC` gave Mcl1 Bid PPI 27.0, MCL1-BIM inh 10.4, RBBP9 inh -3.5, EBV gp42 inh -26.8, Mcl1-Noxa inh 89.6* and Mcl-1 Bim block -17.0.
Screening CCOC(=O)c1c(NC(=O)N/N=C/c2ccc(O)c(OC)c2)sc(C(C)=O)c1C returned Mcl1 Bid PPI 71.3*, MCL1-BIM inh 0.4, RBBP9 inh 1.8, EBV gp42 inh 9.7 and Mcl1-Noxa inh 84.4*.
C=CCn1c(=O)/c(=C2/SC(C)=C(C)N2CC)s/c1=C1/C(=O)N(CC)C(=S)N1c1ccccc1 was read as Mcl1 Bid PPI 58.7*, MCL1-BIM inh -4.9, RBBP9 inh 7.7, EBV gp42 inh -65.4, Mcl1-Noxa inh 28.7 and Mcl-1 Bim block -4.0.
Screening CCCCCN(C(=O)CCC(=O)OCCOc1ccc(OCC)cc1)c1c(N)n(CCCC)c(=O)[nH]c1=O returned MCL1-BIM inh -15.6.
For Cn1cnc(S(=O)(=O)N2CCN(c3cccc(Cl)c3)CC2)c1 the results were MCL1-BIM inh -4.5.
OCCC1CN(CC2CCCCC2)CCN1C1CCCC1 (configuration not stated) was read as MCL1-BIM inh 8.0.
For CCN(CC(=O)Nc1c(F)cccc1F)C(=O)C1CC(=O)N(CCc2ccc(OC)c(OC)c2)C1 (configuration not stated) the results were MCL1-BIM inh 1.0.
